According to ChEMBL document CHEMBL1125823, “2-Phenylindole-linked [2-(aminoalkyl)pyridine]dichloroplatinum(II): complexes with a selective action on estrogen receptor positive mammary tumors” (1991):

Experiments:
[1] = test system: MCF7; assay: Effect on Estrogen receptor positive MCF-7 human breast cancer cell proliferation at 5x10E-6M (control = 62.3+/-8.8); format: functional
Summary of the method: (§1)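 MCF-7 cells were kept in MEM with 5% charcoal-treated newborn calf serum and phenol red for 2 weeks, then about 2×10^4 cells were plated per well. Compounds in 0.1% DMF were added 2 days later and renewed on day 4; DMF alone served as control. Coulter cell counts were taken on day 5; mean of six dishes ± SD; % T/C.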

[2] = molecular target: T1, Estrogen receptor (Mus musculus) (UniProt O08537+P19785); assay: Uterotrophic effect in mice as relative uterine weight(mg) at 15 ug (control = 14.6+/-2.7); format: functional, tissue-based
Summary of the method: (§2)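 Immature mice dosed sc per animal on three consecutive days; vehicle controls. Killed and weighed 24 h after last injection; uteri fixed in Bouin solution 2 h, washed with alcoholic LiCl, dried at 100 °C for 24 h. Relative uterus weight = uterine dry weight (mg)/body weight (g) × 100; mean of 6-10 animals ± SD.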
Target sequence in this assay (O08537 whole entry, looked up): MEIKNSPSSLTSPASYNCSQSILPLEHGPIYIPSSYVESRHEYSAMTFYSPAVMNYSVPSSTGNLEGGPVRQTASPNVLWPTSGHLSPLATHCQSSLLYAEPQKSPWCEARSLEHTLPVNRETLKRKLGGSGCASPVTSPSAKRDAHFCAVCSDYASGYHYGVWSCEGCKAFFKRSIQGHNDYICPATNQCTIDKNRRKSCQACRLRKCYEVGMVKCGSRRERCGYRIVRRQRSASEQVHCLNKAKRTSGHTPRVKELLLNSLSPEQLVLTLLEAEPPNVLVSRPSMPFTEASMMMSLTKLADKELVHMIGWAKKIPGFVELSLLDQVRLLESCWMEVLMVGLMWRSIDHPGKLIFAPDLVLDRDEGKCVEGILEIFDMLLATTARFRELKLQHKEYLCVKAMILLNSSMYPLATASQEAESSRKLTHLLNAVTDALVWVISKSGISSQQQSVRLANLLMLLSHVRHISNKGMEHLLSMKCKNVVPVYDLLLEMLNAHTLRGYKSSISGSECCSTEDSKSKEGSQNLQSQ
Target sequence in this assay (P19785 whole entry, looked up): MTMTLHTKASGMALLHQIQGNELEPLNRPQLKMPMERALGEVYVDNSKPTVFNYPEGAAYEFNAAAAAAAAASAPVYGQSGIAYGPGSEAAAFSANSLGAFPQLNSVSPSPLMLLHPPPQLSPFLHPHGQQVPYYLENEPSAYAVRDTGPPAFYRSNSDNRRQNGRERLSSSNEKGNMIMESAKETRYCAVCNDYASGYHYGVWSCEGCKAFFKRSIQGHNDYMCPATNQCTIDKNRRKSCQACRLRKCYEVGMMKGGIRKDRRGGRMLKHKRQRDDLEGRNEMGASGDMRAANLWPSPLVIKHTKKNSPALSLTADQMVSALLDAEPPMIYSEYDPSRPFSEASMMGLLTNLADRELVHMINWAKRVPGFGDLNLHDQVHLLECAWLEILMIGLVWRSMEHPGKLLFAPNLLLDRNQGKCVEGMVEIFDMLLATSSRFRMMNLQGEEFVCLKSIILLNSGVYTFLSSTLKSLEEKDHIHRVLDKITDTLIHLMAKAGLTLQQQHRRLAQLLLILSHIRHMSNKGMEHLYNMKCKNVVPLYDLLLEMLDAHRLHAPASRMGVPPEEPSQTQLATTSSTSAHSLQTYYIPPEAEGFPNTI

[3] = test system: MCF7; assay: Effect on Estrogen receptor positive MCF-7 human breast cancer cell proliferation at 1x10E-6M; format: functional; summary of the method: as §1
[4] = molecular target: T1, Estrogen receptor (Mus musculus); assay: Anti-uterotrophic effect in mice as relative uterine weight(mg) at 15 ug; format: functional
Summary of the method: (§3)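 Immature mice received the compound sc per animal on three consecutive days, alone or with 0.4 µg estrone per animal per day. Uteri were taken 24 h after the last injection, Bouin-fixed, dried at 100 °C for 24 h and weighed. Relative uterus weight = dry weight (mg)/body weight (g) × 100; mean of 6-10 animals ± SD; Mann-Whitney U test.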
Target sequence in this assay (O08537 whole entry, looked up): as the sequence (O08537 whole entry, looked up) above
Target sequence in this assay (P19785 whole entry, looked up): as the sequence (P19785 whole entry, looked up) above

[5] = molecular target: T1, Estrogen receptor (Mus musculus); assay: Anti-uterotrophic effect in mice as relative uterine weight(mg) at 150 ug; format: functional; summary of the method: as §3
Target sequence in this assay (O08537 whole entry, looked up): as the sequence (O08537 whole entry, looked up) above
Target sequence in this assay (P19785 whole entry, looked up): as the sequence (P19785 whole entry, looked up) above

[6] = molecular target: T1, Estrogen receptor (Mus musculus); assay: Percent inhibition of estrone stimulated uterotrophic effect in mice at 150 ug; format: functional
Summary of the method: (§4)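 Immature mice given test compound per animal sc on three consecutive days together with 0.4 μg estrone/animal/day. Killed 24 h after last injection; uteri fixed in Bouin, dried 100 °C 24 h and weighed. Inhibition = 100 − [(W_S,T − W_V)/(W_S − W_V) × 100] using relative uterus weights; 6-10 animals; Wilcoxon-Mann-Whitney U test.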
Target sequence in this assay (O08537 whole entry, looked up): as the sequence (O08537 whole entry, looked up) above
Target sequence in this assay (P19785 whole entry, looked up): as the sequence (P19785 whole entry, looked up) above

[7] = test system: MCF7; assay: Effect on [3H]thymidine incorporation into estrogen receptor positive MCF-7 human breast cancer cells at 1x10E-6M (control = 43.4+/-1.8); format: functional
Summary of the method: (§5)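 MCF-7 cells were grown in MEM with charcoal-treated 5% newborn calf serum and phenol red, then treated with compounds in 0.1% DMF (renewed on day 4) alongside DMF controls. They were labeled 3 days later with 1 µCi [³H]thymidine per well for 2 h, and incorporated radioactivity per dish was measured; mean of six dishes ± SD; % T/C.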

[8] = molecular target: T1, Estrogen receptor (Mus musculus); assay: Percent inhibition of estrone stimulated uterotrophic effect in mice at 15 ug; format: functional; summary of the method: as §4
Target sequence in this assay (O08537 whole entry, looked up): as the sequence (O08537 whole entry, looked up) above
Target sequence in this assay (P19785 whole entry, looked up): as the sequence (P19785 whole entry, looked up) above

[9] = test system: MCF7; assay: Effect on Estrogen receptor positive MCF-7 human breast cancer cell proliferation at 5x10E-6M; format: functional; summary of the method: as §1
[10] = molecular target: T1, Estrogen receptor (Mus musculus); assay: Uterotrophic effect in mice as relative uterine weight(mg) at 150 ug (control = 14.6+/-2.7); format: functional, tissue-based; summary of the method: as §2
Target sequence in this assay (O08537 whole entry, looked up): as the sequence (O08537 whole entry, looked up) above
Target sequence in this assay (P19785 whole entry, looked up): as the sequence (P19785 whole entry, looked up) above

[11] = test system: MCF7; assay: Effect on [3H]thymidine incorporation into estrogen receptor positive MCF-7 human breast cancer cells at 5x10E-6M; format: functional
Summary of the method: (§6)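 MCF-7 cells in improved MEM with glutamine, gentamycin and 5% newborn calf serum, switched to charcoal-treated serum two weeks ahead; phenol red present; 37 °C, 5% CO2. About 2×10^4 cells plated per well; compound in 0.1% DMF added 2 days later, renewed on day 4; labelled 3 days later with 1 μCi [3H]thymidine per well for 2 h; cpm/dish, mean of six dishes ± SD.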

[12] = test system: MCF7; assay: Effect on [3H]thymidine incorporation into estrogen receptor positive MCF-7 human breast cancer cells at 5x10E-6M (control = 43.4+/-1.8); format: functional; summary of the method: as §6
[13] = test system: MCF7; assay: Effect on Estrogen receptor positive MCF-7 human breast cancer cell proliferation at 1x10E-6M (control = 62.3+/-8.8); format: functional; summary of the method: as §1
[14] = test system: MCF7; assay: Effect on [3H]thymidine incorporation into estrogen receptor positive MCF-7 human breast cancer cells at 1x10E-6M; format: functional; summary of the method: as §5
[15] = species: Mus musculus; assay: Relative tumor weight in treated compared to control mice bearing hormone-dependent transplanted MXT mammary tumors at 1.5 mg; format: functional, organism-based
[16] = species: Mus musculus; assay: Anti-tumor activity in hormone-dependent transplant MXT mammary tumor bearing mice at 1.5 mg (control=534+/-652); format: functional, organism-based
[17] = molecular target: T1, Estrogen receptor (Mus musculus); assay: Anti-uterotrophic effect in hormone-dependent transplant MXT bearing mice as relative uterine weight in treated and control mice at 1.5 mg; format: functional
Target sequence in this assay (P19785 whole entry, looked up, chain 1 of 2): as the sequence (P19785 whole entry, looked up) above
Target sequence in this assay (O08537 whole entry, looked up, chain 2 of 2): as the sequence (O08537 whole entry, looked up) above

[18] = molecular target: T1, Estrogen receptor (Mus musculus); assay: Anti-uterotrophic effect in mice as relative uterine weight(mg) at 250 ug; format: functional; summary of the method: as §3
Target sequence in this assay (P19785 whole entry, looked up, chain 1 of 2): as the sequence (P19785 whole entry, looked up) above
Target sequence in this assay (O08537 whole entry, looked up, chain 2 of 2): as the sequence (O08537 whole entry, looked up) above

[19] = species: Mus musculus; assay: Anti-tumor activity in hormone-dependent transplant MXT mammary tumor bearing mice at 10 mg (control=534+/-652); format: functional, organism-based
[20] = species: Mus musculus; assay: Relative tumor weight in treated compared to control mice bearing hormone-dependent transplanted MXT mammary tumors at 10 mg; format: functional, organism-based
[21] = molecular target: T1, Estrogen receptor (Mus musculus); assay: Anti-uterotrophic effect in hormone-dependent transplant MXT bearing mice as relative uterine weight in treated and control mice at 20 mg (control=100+/-30); format: functional
Target sequence in this assay (P19785 whole entry, looked up, chain 1 of 2): as the sequence (P19785 whole entry, looked up) above
Target sequence in this assay (O08537 whole entry, looked up, chain 2 of 2): as the sequence (O08537 whole entry, looked up) above

[22] = test system: MCF7; assay: Effect on Estrogen receptor positive MCF-7 human breast cancer cell proliferation at 5x10E-6M (control = 22.3+/-3.3); format: functional; summary of the method: as §1
[23] = test system: MCF7; assay: Effect on [3H]thymidine incorporation into estrogen receptor positive MCF-7 human breast cancer cells at 1x10E-6M (control = 7.7+/-0.8); format: functional; summary of the method: as §5
[24] = species: Mus musculus; assay: Relative tumor weight in treated compared to control mice bearing hormone-dependent transplanted MXT mammary tumors at 20 mg; format: functional, organism-based
[25] = molecular target: T1, Estrogen receptor (Mus musculus); assay: Uterotrophic effect in mice as relative uterine weight(mg) at 250 ug (control = 12.4+/-3.7); format: functional, tissue-based; summary of the method: as §2
Target sequence in this assay (P19785 whole entry, looked up, chain 1 of 2): as the sequence (P19785 whole entry, looked up) above
Target sequence in this assay (O08537 whole entry, looked up, chain 2 of 2): as the sequence (O08537 whole entry, looked up) above

[26] = species: Mus musculus; assay: Anti-tumor activity in hormone-dependent transplant MXT mammary tumor bearing mice at 20 mg (control=534+/-652); format: functional, organism-based
[27] = molecular target: T1, Estrogen receptor (Mus musculus); assay: Uterotrophic effect in mice as relative uterine weight(mg) at 25 ug (control = 12.4+/-3.7); format: functional, tissue-based; summary of the method: as §2
Target sequence in this assay (P19785 whole entry, looked up, chain 1 of 2): as the sequence (P19785 whole entry, looked up) above
Target sequence in this assay (O08537 whole entry, looked up, chain 2 of 2): as the sequence (O08537 whole entry, looked up) above

[28] = test system: MCF7; assay: Effect on Estrogen receptor positive MCF-7 human breast cancer cell proliferation at 1x10E-6M (control = 22.3+/-3.3); format: functional; summary of the method: as §1
[29] = molecular target: T1, Estrogen receptor (Mus musculus); assay: Anti-uterotrophic effect in hormone-dependent transplant MXT bearing mice as relative uterine weight in treated and control mice at 10 mg (control=100+/-30); format: functional
Target sequence in this assay (P19785 whole entry, looked up, chain 1 of 2): as the sequence (P19785 whole entry, looked up) above
Target sequence in this assay (O08537 whole entry, looked up, chain 2 of 2): as the sequence (O08537 whole entry, looked up) above

[30] = test system: MCF7; assay: Effect on [3H]thymidine incorporation into estrogen receptor positive MCF-7 human breast cancer cells at 5x10E-6M (control = 7.7+/-0.8); format: functional; summary of the method: as §6
[31] = molecular target: T1, Estrogen receptor (Mus musculus); assay: Anti-uterotrophic effect in hormone-dependent transplant MXT bearing mice as relative uterine weight in treated and control mice at 20 mg (control=100+/-24); format: functional
[32] = molecular target: T1, Estrogen receptor (Mus musculus); assay: Uterotrophic effect in mice as relative uterine weight(mg) at 25 ug (control = […]+/-1.7); format: functional, tissue-based
[33] = molecular target: T1, Estrogen receptor (Mus musculus); assay: Uterotrophic effect in mice as relative uterine weight(mg) at 250 ug (control = […]+/-1.7); format: functional, tissue-based
[34] = species: Mus musculus; assay: Anti-tumor activity in hormone-dependent transplant MXT mammary tumor bearing mice at 20 mg (control=388+/-269); format: functional, organism-based

`Cc1c(-c2ccc(O)cc2)n(CCCCNCc2ccccn2)c2ccc(O)cc12` was tested. Which Cell no/dish [1] did it give?
Its Cell no/dish is 452000.

And the Relative uterus weight [2]?
The Relative uterus weight was 22.1 mg.

And the T/C [3]?
Its T/C is 96%.

And the Relative uterus weight [4]?
Its Relative uterus weight is 52.2 mg.

And the Relative uterus weight [5]?
The Relative uterus weight was 44 mg.

And the inhibition [6]?
Its inhibition is 25%.

What about the Activity [7] of the same compound?
The Activity was 37800.

What about the inhibition [8] of the same compound?
The inhibition was 4%.

What about the T/C [9] of the same compound?
The T/C was 73%.

What about the Relative uterus weight [10] of the same compound?
Its Relative uterus weight is 15 mg.

And the T/C [11]?
The T/C was 76%.

What about the Activity [12] of the same compound?
Its Activity is 33100.

What about the Cell no/dish [13] of the same compound?
Its Cell no/dish is 598000.

What about the T/C [14] of the same compound?
Its T/C is 87%.

CISPLATIN was tested. Which T/C [15] did it give?
Its T/C is 12%.

And the Tumor weight [16]?
Its Tumor weight is 64 mg.

What about the T/C [17] of the same compound?
The T/C was 76%.

Which results are given for “[5-hydroxy-3-methyl-2-(4-hydroxyphenyl)-1-[omega-[(2-pyridylmethyl)amino]hexyl]indole]dichloroplatinum (II) complex”?
Relative uterus weight [18]: 56.3 mg; T/C [3]: 52%; Tumor weight [19]: 195 mg; T/C [20]: 36%; T/C [21]: 113%; Cell no/dish [22]: 124000; Activity [23]: 1400; T/C [24]: 22%; Relative uterus weight [25]: 22.5 mg; Tumor weight [26]: 121 mg; T/C [9]: 56%; Relative uterus weight [27]: 20.2 mg; Cell no/dish [28]: 116000; T/C [11]: 12%; T/C [29]: 92%; T/C [14]: 18%; Activity [30]: 900

How did the Relative uterus weight [18] turn out when “[5-hydroxy-3-methyl-2-(4-hydroxyphenyl)-1-[omega-[(2-pyridylmethyl(1-ethyl))amino]hexyl]indole]dichloroplatinum (II) complex” was run?
The Relative uterus weight was 48 mg.

And the T/C [31]?
Its T/C is 104%.

What about the Relative uterus weight [32] of the same compound?
Its Relative uterus weight is 20.2 mg.

And the T/C [24]?
The T/C was 21%.

And the Relative uterus weight [33]?
Its Relative uterus weight is 35.7 mg.

What about the Tumor weight [34] of the same compound?
The Tumor weight was 80 mg.
